Mdm2 MdmX PPI = inhibitors of human Mdm2-MdmX association, primary screen, cell-based, luminescence, split luciferase, SaOS-2, uHTS. SaOS-2 split-luciferase Mdm2/MdmX complementation. inhibition, % at 8 µM. hit rate 3% among 330,000. Protein Mdm4 (Homo sapiens) + E3 ubiquitin-protein ligase Mdm2 (Homo sapiens), …. AID 485346, 2010;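 active = inhibition of at least 50% at 8 µM in the primary screen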
SKKanGAS inh = S. pyogenes SKKanGAS growth inhibitors in kanamycin, primary screen, streptokinase expression inhibitor project, SKKanGAS strain, BacTiter-Glo luminescence; hit rate 1.3% among 300,000; 6 h; AID 1662, 2009; inhibition, % at 7.5 µM;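 active = mean replicate score, as percent of positive control median, at least 50; inconclusive = mean below 50 but one replicate at or above 50; inactive = mean and every replicate below 50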;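 also: strain carries kanamycin resistance gene driven by streptokinase promoter and grows in 40 µg/ml kanamycin; loss of luminescence reflects streptokinase promoter inhibition or plain growth inhibition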
T cruzi inh = inhibitors of intracellular T. cruzi growth, primary screen, luminescence, NIH3T3 host cells. hit rate 1.4% among 300,000. T. cruzi beta-gal in NIH3T3, 90 h. inhibition, % (no concentration beside the values). AID 1885, 2009;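 active = mean inhibition across valid replicates above about 55%, limit read from the data; inconclusive = mean below that limit but half or more replicates reach it; inactive = mean below it, under half of replicates reach it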;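 also: signal also drops with host cell toxicity which is not excluded here; higher percent means less beta-gal luminescence so fewer parasites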
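Test system: β-gal T. cruzi (Tulahuen C4) inside NIH/3T3 cells / Quantity: 5,000 cells/well / Measured by: luminescence from GalScreen with 0.05% NP40, read after 60 min / Medium: DMEM plus 2% FBS / Measure: parasite load inhibition, % / Reagent: Tulahuen C4 trypomastigotes, 5000/well / Schedule: co-culture of at least 90 h after 3 h attachment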
CSC inhib = cancer stem cell viability inhibitors, primary screen, luminescence; AID 2717, 2010; cancer stem cell-like cells viability; inhibition, % at 7.5 µM; hit rate 1.1% among 300,000; in the data active = inhibition above about 75%; inconclusive = no clear call, values can overlap the other calls; tested in HMLE shEcad cells
aSyn 5UTR inh = MLPCN primary screen, SNCA 5' untranslated region | alpha-synuclein 5'UTR reporter, inhibitor activity | AID 1813, 2009 | hit rate 0.82% among 300,000 | inhibition, % (tested at 7.5 µM); in the data active = inhibition above about 60%; inconclusive = no clear call, values can overlap the other calls;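 also: H4 neuroglioblastoma cells stably carrying SNCA 5'UTR luciferase fusion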
Mdm2 MdmX conf = Mdm2-MdmX complex disruptors, retested hits, confirmation, luminescence, single concentration | shares compounds with Mdm2 MdmX PPI | Mdm2-MdmX binding, luminescent assay | inhibition, % at 8 µM | hit rate 55% among 10,000; in the data active = inhibition above about 40%
FLuc counter = full-length luciferase signal inhibition, confirmation, counter-screen for Mdm2/MdmX interaction inhibitor project, cell-based, single concentration, SaOS-2; hit rate 77% among 6,200; SaOS-2 full-length luciferase counterscreen, luminescence; inhibition, % at 8 µM; shares compounds with Mdm2 MdmX PPI;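 active = mean inhibition at 8 µM reaching about 37%, which flags the compound as non-specific, limit read from the data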;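 also: p53-null SaOS-2 cells with luciferase driven by a doxycycline-inducible promoter; compound on cells about two nights before reading with doxycycline added after day one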
Numbers stand for hits; 0 = inactive; ? = inconclusive; - = no result shown. Most compounds without a hit are left out; they make up all but 5.4% or so of the library.

SMILES	Mdm2 MdmX PPI	SKKanGAS inh	T cruzi inh	CSC inhib	aSyn 5UTR inh	Mdm2 MdmX conf	others
CC(=O)Nc1ccc(C(=O)c2ccccc2)cc1	0	0	0	0	0	-
C/C(=N/NC(=O)c1cccs1)c1ccc(NC(=O)COc2ccc(Cl)cc2Cl)cc1	75.0	0	0	0	0	0
O=C(CSc1ccc(-c2ccccn2)nn1)NCc1ccc(Cl)cc1	0	0	?	0	0	-
O=C(CN1CCC(C(O)(c2ccccc2)c2ccccc2)CC1)Nc1ccccc1	0	0	0	0	0	-
Fc1ccc(-c2nc(-c3cccs3)[nH]c2-c2ccc(F)cc2)cc1	52	0	?	0	0	0	FLuc counter=79
O=C(Nc1c(F)cccc1F)c1cnc(N2CCN(c3ccccn3)CC2)c2ccccc12	57	0	0	0	0	0
O=C1CCc2ccc(OCCCCN3CCN(c4cccc(Cl)c4Cl)CC3)cc2N1	52.3	0	0	0	0	0
COc1cc(/C=C2\SC(N)=NC2=O)cc(OC)c1	50.8	0	0	0	0	0
COc1cccc(-c2nc(NCc3ccccc3)c3ccccc3n2)c1O	56	0	0	0	0	0
O=C(C#Cc1ccccc1)c1cccc([N+](=O)[O-])c1	88	0	0	-	0	0
CCCCNC(=S)N(C)/N=C/c1ccc(F)cc1	0	0	0	0	0	-
COc1ccc(-c2cc(C(F)F)n3ncc(C(=O)NCC4CCCO4)c3n2)cc1 (stereo not given)	0	0	0	0	0	-
CCOc1cc(S(=O)(=O)NCCc2cccc(C)c2)c(OCC)cc1-n1cnnn1	0	0	0	-	0	-
Cc1cc(=O)oc2cc(Oc3ccc([N+](=O)[O-])cc3[N+](=O)[O-])ccc12	59.7	0	0	0	0	64.6	FLuc counter=52.4
CC(C)(C)c1ccc(OCC(=O)N/N=C/c2cc(Br)ccc2OC(=O)c2ccco2)cc1	82	0	0	101	83	79	FLuc counter=0
Cc1cc(C)c(S(=O)(=O)NCC(=O)NCc2ccco2)c(C)c1	0	0	0	0	0	-
CC1(C)OC(=O)C(=NNc2ccc(Cl)cc2)C(=O)O1	0	0	0	0	0	-
Cn1c(Sc2ccc(Cl)cc2)c(C=O)c2ccccc21	80.8	0	0	0	0	77.0	FLuc counter=56.9
Cc1cc(C)c(C)c(S(=O)(=O)N2CCC(C(=O)Nc3ccc(S(=O)(=O)N4CCOCC4)cc3)CC2)c1C	0	0	0	-	0	-
COc1ccc(-n2nc([N+](=O)[O-])c(=NCc3ccc4c(c3)OCO4)n2O)cc1	0	0	0	0	0	-
Oc1c(C(Nc2cccc(C(F)(F)F)c2)c2ccncc2)ccc2cccnc12 (stereo not given)	61	60	79	0	82	49	FLuc counter=0
COc1ccc(C(NC(C)=O)c2cc(Cl)c3cccnc3c2O)cc1OC (stereo not given)	68	55	57	0	0	76	FLuc counter=40
CCCn1c(=O)c(C(=O)NC(C)c2ccccc2)c(O)c2ccccc21 (stereo not given)	0	0	0	0	0	-
N#CC1=C(SCC(N)=O)NC2=C(C(=O)c3ccccc32)C1c1ccc(Cl)cc1 (stereo not given)	50	0	0	0	0	0
CC(C)CC(NC(=O)c1ccc(Cl)cc1)C(=O)OCC(=O)c1ccc2c(c1)NC(=O)CO2 (stereo not given)	95.1	0	0	0	96.0	94.3	FLuc counter=0
SMILES	Mdm2 MdmX PPI	SKKanGAS inh	T cruzi inh	CSC inhib	aSyn 5UTR inh	Mdm2 MdmX conf	others
CCN1CCN(c2ccc(S(=O)(=O)N3CCCCC3)cc2NC(=O)/C=C/c2ccc(F)cc2)CC1	53	0	0	0	0	45	FLuc counter=87
CC(=O)c1c(C)[nH]c(C(=O)OCC(=O)Nc2cc(S(=O)(=O)N3CCCC3)ccc2Cl)c1C	54	0	0	0	0	0
O=C(CN(C(=O)CCC(=O)Nc1nccs1)c1ccc(F)cc1)NCc1ccccc1	0	0	0	-	0	-
Cc1cccc(C)c1NC(=S)N1CCC(c2ccccc2)C1 (stereo not given)	0	0	0	0	0	-
CC(=O)Nc1ccc(S(=O)(=O)N(C)C2CCN(C)CC2)cc1	0	0	0	0	0	-
O=C(c1ccco1)N1CCN(Cc2nc3cc(Cl)ccc3c(=O)[nH]2)CC1	0	0	0	0	0	-
